Results as given in paper PMC6016630 (British Journal of Pharmacology, 2018).

Experiments:
[1] = test system: cAMP in the PFC of mice; test: Determination of cAMP in mouse prefrontal cortex; format: in vivo; conditions: 30 min after p.o. administration, highest dose tested, P < 0.05
Summary of the method: (§1)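 Adult male CD-1 mice, n = 8/group, dosed p.o. with vehicle (0.5% Natrosol, 0.01% Tween-80) or test compound. Killed by focused microwave brain irradiation 30 min later. PFC homogenized and centrifuged in 0.5 N HCl; supernatant assayed by ELISA. Detection limits: cGMP 0.02, cAMP 0.03 pmol·mg−1 tissue. One-way ANOVA, Dunnett's.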

[2] = test system: synaptic transmission in acute slices of the rat PFC; test: Extracellular field potential; format: cell-based
Summary of the method: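 PFC slices from male Sprague Dawley rats aged 5–6 weeks, cut in ice-cold ACSF (pH 7.4, 95% O2/5% CO2). Layer V fEPSPs (prelimbic/infralimbic) evoked by 100 μs pulses every 30 s to layers II–III. Drugs from DMSO, 0.05% final, applied 30–60 min after 30 min baseline. Amplitude as % of last 10 min baseline; 3–14 slices/group; paired t-test.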

[3] = test system: male CD‐1 mice; test: T‐maze continuous alternation task, MK‐801‐induced memory impairment; format: in vivo, mouse; conditions: for time spent in the T‐maze vs. MK‐801/vehicle‐treated group: P > 0.05
Summary of the method: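 Male CD-1 mice (about 28 g) on a reversed light cycle, tested in the dark phase in an enclosed, elevated T-maze under dim light (10 lux). MK-801 s.c. 30 min pre-test; test compound (0.1–75 mg·kg−1 p.o., Natrosol/Tween vehicle) given just after it. 14 trials in 14 min; mice completing <50% excluded. Reversal scaled: saline/vehicle 100%, MK-801/vehicle 0%. Kruskal–Wallis, Dunn's.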

[4] = test system: cGMP in the PFC of mice; test: Determination of cGMP in mouse prefrontal cortex; format: in vivo; conditions: 30 min after p.o. administration, highest dose tested, P < 0.05
Summary of the method: as §1

[5] = test system: male Lister‐hooded rats; test: 5‐choice serial reaction time task; format: in vivo, rat
Summary of the method: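 Food-restricted rats held at about 85% of free-feeding weight. Trained to criterion: ≥50 correct trials, ≥70% accuracy, ≤20% omissions (SD 0.7 s, ITI 5 s, LH 5 s). Ten challenge sessions with SD cut from 700 to 500 ms. Upper and lower 15% by mean accuracy taken as high/low performers, n = 9. Test compound in saline given i.p. 10 min pre-test. Repeated-measures ANOVA, Dunnett's.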

[6] = high‐performing rats, 3 mg·kg^−1, mean ± SEM
[7] = high‐performing rats, 6 mg·kg^−1, mean ± SEM
[8] = low‐performing rats, 3 mg·kg^−1, mean ± SEM
[9] = low‐performing rats, 6 mg·kg^−1, mean ± SEM

CN1C(=O)c2c(nn(Cc3ccc(-c4cccc(F)n4)cc3)c2Nc2ccccc2)N2C1=N[C@@H]1CCC[C@@H]12 [ITI‐214]
PFC cAMP vs. vehicle [1]: significant increase | effect on fEPSP amplitude, compound alone ([2]; ITI‐214 per se): did not show any effects per se | effect on forskolin‐induced fEPSP amplitude with activated PDE1 ([2]; forskolin + thapsigargin + ITI‐214): rescued the reduced fEPSPs amplitudes | change in alternation of MK‐801‐treated mice ([3]; ITI‐214 0.1 mg·kg^−1 p.o., MK‐801 0.1 mg·kg^−1 s.c.): 0% | change in alternation of MK‐801‐treated mice ([3]; ITI‐214 1 mg·kg^−1 p.o., MK‐801 0.1 mg·kg^−1 s.c.): 13% | effect on alternation performance of MK‐801‐treated mice ([3]; ITI‐214 1 mg·kg^−1 p.o., P < 0.05 vs. MK‐801): statistically significant | change in alternation of MK‐801‐treated mice ([3]; ITI‐214 3 mg·kg^−1 p.o., MK‐801 0.1 mg·kg^−1 s.c.): 12% | effect on alternation performance of MK‐801‐treated mice ([3]; ITI‐214 3 mg·kg^−1 p.o., P = 0.059 vs. MK‐801): trend towards a significant effect | change in alternation of MK‐801‐treated mice ([3]; ITI‐214 10 mg·kg^−1 p.o., MK‐801 0.1 mg·kg^−1 s.c.): 10% | change in alternation of MK‐801‐treated mice ([3]; ITI‐214 30 mg·kg^−1 p.o., MK‐801 0.1 mg·kg^−1 s.c.): 7% | change in alternation of MK‐801‐treated mice ([3]; ITI‐214 75 mg·kg^−1 p.o., MK‐801 0.1 mg·kg^−1 s.c.): 2% | recovery in cognitive performance ([3]; mice, ITI‐214 0.1 mg·kg^−1 p.o., MK‐801 0.1 mg·kg^−1 s.c.): 1% | recovery in cognitive performance ([3]; mice, ITI‐214 1 mg·kg^−1 p.o., MK‐801 0.1 mg·kg^−1 s.c.): 57% | recovery in cognitive performance ([3]; mice, ITI‐214 3 mg·kg^−1 p.o., MK‐801 0.1 mg·kg^−1 s.c.): 51% | recovery in cognitive performance ([3]; mice, ITI‐214 10 mg·kg^−1 p.o., MK‐801 0.1 mg·kg^−1 s.c.): 45% | recovery in cognitive performance ([3]; mice, ITI‐214 30 mg·kg^−1 p.o., MK‐801 0.1 mg·kg^−1 s.c.): 32% | recovery in cognitive performance ([3]; mice, ITI‐214 75 mg·kg^−1 p.o., MK‐801 0.1 mg·kg^−1 s.c.): 11% | time spent in the T‐maze vs. MK‐801/vehicle‐treated group ([3]; mice, ITI‐214 0.1–75 mg·kg^−1 p.o.): did not change | maximal effect, recovery in the cognitive function ([3]; mice, ITI‐214 p.o., MK‐801 0.1 mg·kg^−1): approximately 57% | PFC cGMP vs. vehicle [4]: significant increase

C=C[C@@]1(C)CC(=O)[C@]2(O)[C@@]3(C)[C@@H](O)CCC(C)(C)[C@@H]3[C@H](O)[C@H](OC(C)=O)[C@@]2(C)O1 [forskolin]
effect on fEPSPs ([2]; forskolin 0.1, 1, 10 μM): increased fEPSPs concentration‐dependently

Oc1cc2c(cc1O)C(c1ccccc1)CNCC2 (stereo not drawn) [SKF38393]
effect on synaptic transmission (fEPSP amplitude) ([2]; SKF38393): increased synaptic transmission | recovery in the cognitive performance ([3]; mice, SKF38393 4 mg·kg^−1 s.c., MK‐801 0.075 mg·kg^−1 s.c.): 67% | recovery in the cognitive performance ([3]; mice, SKF38393 8 mg·kg^−1 s.c., MK‐801 0.075 mg·kg^−1 s.c.): 43% | effect on MK‐801‐induced deficits in spontaneous alternation ([3]; mice, SKF38393 8 mg·kg^−1 s.c., P > 0.05 vs. MK‐801 and vehicle): ineffective | time spent in the T‐maze vs. MK‐801/vehicle‐treated group ([3]; mice, SKF38393 2, 4, 8 mg·kg^−1 s.c.): did not change | effect on MK‐801‐induced deficits in spontaneous alternation ([3]; mice, SKF38393 2 and 4 mg·kg^−1 s.c., P < 0.05 vs. MK‐801): improved | maximal effect, recovery in the cognitive function ([3]; mice, SKF38393 s.c., MK‐801 0.075 mg·kg^−1): approximately 67% | Correct latency [5, 6]: 0.79 ± 0.02 s | Omissions [5, 6]: 11.24 ± 2.64 n | Perseverative responses [5, 6]: 0.94 ± 0.26 n | Premature responses [5, 6]: 3.17 ± 0.72% | Reward latency [5, 6]: 1.24 ± 0.06 s | Correct latency [5, 7]: 0.83 ± 0.03 s | Omissions [5, 7]: 21.65 ± 2.98 n | Perseverative responses [5, 7]: 1.06 ± 0.27 n | Premature responses [5, 7]: 1.97 ± 0.69 % | Reward latency [5, 7]: 1.27 ± 0.06 s | enhancement of accuracy ([5]; high‐performing rats, SKF38393 3 or 6 mg·kg^−1 i.p., P > 0.05): but not high‐performing rats | Correct latency [5, 8]: 0.77 ± 0.02 s | Omissions [5, 8]: 10.61 ± 1.70 n | Perseverative responses [5, 8]: 0.83 ± 0.26 n | Premature responses [5, 8]: 3.06 ± 0.27 % | Reward latency [5, 8]: 1.21 ± 0.04 s | Correct latency [5, 9]: 0.85 ± 0.03 s | Omissions [5, 9]: 17.74 ± 2.58 n | Perseverative responses [5, 9]: 0.67 ± 0.20 n | Premature responses [5, 9]: 2.15 ± 0.49 % | Reward latency [5, 9]: 1.31 ± 0.06 s

C/C=C(/C)C(=O)O[C@H]1C(C)=C2[C@H]([C@@H]1OC(=O)CCCCCCC)[C@@](C)(OC(C)=O)C[C@H](OC(=O)CCC)[C@@]1(O)[C@H]2OC(=O)[C@@]1(C)O [thapsigargin]
effect on forskolin‐induced fEPSP amplitude ([2]; forskolin + thapsigargin (PDE1 activated via Ca^2+/calmodulin)): reduced fEPSPs amplitudes

C[C@]12N[C@H](Cc3ccccc31)c1ccccc12 [MK‐801]
overall time spent to complete the T‐maze task vs. control group ([3]; mice, MK‐801 0.075 mg·kg^−1 s.c., Figure S1a (SKF38393 study)): reduced | spontaneous alternation vs. vehicle‐injected mice ([3]; mice, MK‐801 0.075 mg·kg^−1 s.c., P < 0.05): significant reduction | overall time spent to complete the T‐maze task vs. control group ([3]; mice, MK‐801 0.1 mg·kg^−1 s.c., Figure S1b (ITI‐214 study)): reduced | reduction of spontaneous alternation vs. vehicle‐injected mice ([3]; mice, MK‐801 0.1 mg·kg^−1 s.c., P < 0.05): ~23%
